≈ marks a conversion by molar mass, not a printed value.
What was measured:
[1] = system: endogenous insulin promoter; assay: Endogenous insulin mRNA; assay type: cell-based, human; settings: for effect of fatty acid on insulin gene expression (quantitative RT-PCR): T6PNE, 1μM tamoxifen, 48 hours; for effect on endogenous insulin expression / insulin promoter activity: T6PNE cells
Method in brief: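 Q-PCR of endogenous insulin mRNA in T6PNE cells after 48 h exposure to test compound across a concentration series. For fatty acids, cells got 1μM tamoxifen plus fatty acid or DMSO vehicle for 48 hours before RNA harvest. Insulin mRNA was normalized to GAPDH or 18S rRNA; mean ± SE, n=3.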

[2] = system: human insulin promoter; assay: Human insulin promoter-GFP transgene assay in T6PNE cells; assay type: cell-based; settings: for effect of reported HNF4α ligands on insulin promoter activity: 48 hours, 0.5 μM or 1 μM tamoxifen
Method in brief: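 T6PNE cells carry a lentiviral human insulin promoter–GFP transgene. Cells were treated for 48 hours; where stated, tamoxifen was 0.5 or 1 μM and fatty acids 0.12 mM. The green channel was imaged and percent GFP+ cells normalized to total cells per well.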

[3] = system: INS1 and INS2 genes; assay: Insulin gene mRNA in MIN6 cells after prolonged fatty acid exposure; assay type: cell-based, murine; settings: 0.08mM Oleate or 0.02mM Palmitate, 110 days
[4] = system: HNF4α gene expression; assay: HNF4α mRNA expression in MIN6 cells; assay type: cell-based, murine; settings: for effect of fatty acid on HNF4α gene in MIN6: 0.08mM Oleate or 0.02mM Palmitate, 110 days
[5] = target: T1, HNF4α (Homo sapiens, UniProt P41235); assay: DARTS assay in HepG2 cells; assay type: binding; settings: HepG2, 20μM, 24hr, subtilisin
T1 sequence (P41235 1-474): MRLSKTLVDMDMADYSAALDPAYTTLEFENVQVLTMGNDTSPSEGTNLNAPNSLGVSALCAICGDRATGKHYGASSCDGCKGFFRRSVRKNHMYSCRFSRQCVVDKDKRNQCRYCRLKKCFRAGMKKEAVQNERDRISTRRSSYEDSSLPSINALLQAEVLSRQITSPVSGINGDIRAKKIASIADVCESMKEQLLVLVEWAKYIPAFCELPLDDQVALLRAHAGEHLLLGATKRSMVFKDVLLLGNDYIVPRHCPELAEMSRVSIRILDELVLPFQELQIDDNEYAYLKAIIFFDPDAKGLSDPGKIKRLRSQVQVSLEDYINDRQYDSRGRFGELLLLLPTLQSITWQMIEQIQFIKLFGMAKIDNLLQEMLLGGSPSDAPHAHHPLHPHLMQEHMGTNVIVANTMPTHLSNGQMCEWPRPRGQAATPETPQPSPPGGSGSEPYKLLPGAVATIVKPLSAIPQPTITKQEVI
Method in brief: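 DARTS: HepG2 cells were treated with DMSO or test compound at 20μM for 24hr. Read-out is the ligand-induced change in HNF4α sensitivity to proteolysis.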

[6] = target: T2, HNF4α DNA binding (Homo sapiens, UniProt P41235); assay: HNF4α DNA binding, HNF TransAM ELISA on HepG2 nuclear extracts; assay type: cell-based; settings: HepG2 incubated overnight with compound
T2 sequence (P41235 1-474): T1 sequence (P41235 1-474)
Method in brief: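 HepG2 cells were incubated overnight with test compound. Nuclear protein extracts (5μg) were added to wells bearing an oligonucleotide with an HNF4α binding site. Bound HNF4α was detected with an anti-HNF4α antibody (ELISA). Mean ± SD, n=3 biological replicates; Student's t-test.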

[7] = system: modified estrogen receptor (E47MER); assay: Counterscreen: prevention of E47MER translocation; assay type: cell-based
[8] = Solubility; assay type: physicochemical
[9] = system: PPARγ; assay type: cell-based; settings: PPRE-Luc, HeLa
Method in brief: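 HeLa cells were co-transfected with a PPRE-Luc reporter, with or without a PPARγ expression vector, then treated with test compound. Read-out was luciferase activity; mean ± SE, n=3.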

[10] = target: PPARδ (Homo sapiens, UniProt Q03181); assay: PPRE-luciferase reporter assay with PPARδ co-transfection; assay type: cell-based
[11] = target: PPARα (Homo sapiens, UniProt Q07869); assay: PPRE-luciferase reporter assay with PPARα co-transfection; assay type: cell-based
[12] = system: tumor cell lines; assay: Toxicity to tumor cell lines versus cultured primary cells in vitro; assay type: cell-based
[13] = system: p57Kip2 expression; assay: Kip2 mRNA in T6PNE cells; assay type: cell-based, human
Method in brief: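 Kip2 mRNA in T6PNE cells measured by Q-PCR, normalized to 18s rRNA. Treated and DMSO vehicle cells were compared by Student's t-test.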

[14] = system: HNF4α gene expression; assay: HNF4α mRNA expression in T6PNE cells; assay type: cell-based, human
[15] = Plasma protein binding; assay type: in vitro ADME; settings: after 4 h
[16] = target: full-length HNF4α (Rattus norvegicus, UniProt P22449); assay: Direct binding by quenching of HNF4α aromatic amino acid fluorescence; settings: Hill equation analysis
[17] = system: E47 and PDX-1 binding to the human insulin promoter; assay: ChIP of E47 and PDX-1 on the human insulin promoter in T6PNE cells; assay type: cell-based; settings: 5μM, 48 hours
Method in brief: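 T6PNE cells were given 1μM tamoxifen plus DMSO or 5μM test compound for 48 hours. ChIP used anti-E47 and anti-PDX-1 antibodies, followed by Q-PCR with primers for the E-box and A-box elements of the insulin promoter. Treated and vehicle binding were compared by Student's t-test.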

[18] = Hepatic microsomal stability; assay type: in vitro ADME; settings: after 1.25 h
[19] = Plasma stability; assay type: in vitro ADME; settings: after 3 h
[20] = system: HNF4α gene expression; assay: HNF4α mRNA expression in HepG2 cells; assay type: cell-based; settings: 48 hours
Method in brief: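 HNF4α mRNA in treated HepG2 cells measured by Q-PCR and normalized to 18S rRNA. Differences in expression assessed by Student's t-test.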

Chain of full-length HNF4α (P22449 whole entry): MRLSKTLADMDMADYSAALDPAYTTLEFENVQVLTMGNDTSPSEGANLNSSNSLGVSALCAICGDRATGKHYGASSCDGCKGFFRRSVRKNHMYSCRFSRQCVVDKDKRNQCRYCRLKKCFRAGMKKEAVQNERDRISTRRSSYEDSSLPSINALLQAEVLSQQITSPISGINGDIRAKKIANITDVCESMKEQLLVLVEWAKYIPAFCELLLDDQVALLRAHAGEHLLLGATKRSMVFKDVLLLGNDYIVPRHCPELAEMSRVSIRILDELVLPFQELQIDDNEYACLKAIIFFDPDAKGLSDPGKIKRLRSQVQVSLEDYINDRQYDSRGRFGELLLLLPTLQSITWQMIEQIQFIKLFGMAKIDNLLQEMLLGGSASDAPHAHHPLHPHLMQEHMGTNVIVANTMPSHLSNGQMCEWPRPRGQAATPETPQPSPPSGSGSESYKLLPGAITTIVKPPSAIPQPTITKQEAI
Chain of PPARδ (Q03181 whole entry, species assumed): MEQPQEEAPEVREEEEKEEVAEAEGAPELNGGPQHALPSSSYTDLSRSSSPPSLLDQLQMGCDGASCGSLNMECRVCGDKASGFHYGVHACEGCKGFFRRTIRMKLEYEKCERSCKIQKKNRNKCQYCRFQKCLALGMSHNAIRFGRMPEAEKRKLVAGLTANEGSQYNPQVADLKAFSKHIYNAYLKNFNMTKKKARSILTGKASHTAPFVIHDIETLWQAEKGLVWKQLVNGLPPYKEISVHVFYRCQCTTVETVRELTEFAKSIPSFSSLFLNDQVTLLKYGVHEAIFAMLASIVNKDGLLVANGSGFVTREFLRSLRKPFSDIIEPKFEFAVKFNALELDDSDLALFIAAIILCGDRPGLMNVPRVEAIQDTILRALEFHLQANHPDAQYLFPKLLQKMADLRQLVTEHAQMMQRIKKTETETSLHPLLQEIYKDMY
Chain of PPARα (Q07869 whole entry, species assumed): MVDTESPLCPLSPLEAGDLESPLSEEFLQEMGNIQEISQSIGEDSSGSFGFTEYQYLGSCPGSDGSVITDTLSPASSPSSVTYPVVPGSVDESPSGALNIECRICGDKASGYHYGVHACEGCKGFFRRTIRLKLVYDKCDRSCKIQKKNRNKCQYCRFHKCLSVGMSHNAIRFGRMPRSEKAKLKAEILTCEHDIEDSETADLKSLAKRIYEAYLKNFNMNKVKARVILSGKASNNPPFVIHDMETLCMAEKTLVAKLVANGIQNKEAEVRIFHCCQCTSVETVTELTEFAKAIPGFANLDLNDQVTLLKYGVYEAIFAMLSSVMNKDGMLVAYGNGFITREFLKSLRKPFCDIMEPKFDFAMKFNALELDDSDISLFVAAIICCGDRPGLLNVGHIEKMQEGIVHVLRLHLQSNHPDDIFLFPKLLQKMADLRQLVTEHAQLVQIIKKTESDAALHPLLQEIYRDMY

Molecule: CCCC(=O)O [butyric]
- effect of fatty acid on insulin gene expression (quantitative RT-PCR) [1]: did not have an effect

Molecule: CC(=O)O [acetic]
- effect of fatty acid on insulin gene expression (quantitative RT-PCR) [1]: did not have an effect

Molecule: 3-methyl-2-nitronaphthofuran [Compound 5]
- effect of reported HNF4α ligands on insulin promoter activity [2]: none of these compounds had consistent and robust effects

Molecule: CC(C)(CCCCCCCCCCC(C)(C)CC(=O)O)CC(=O)O [Medica-16, 3,3,14,14-tetramethylhexadecanedioic acid]
- effect of reported HNF4α ligands on insulin promoter activity [2]: none of these compounds had consistent and robust effects

Molecule: CCCCCCCC/C=C\CCCCCCCC(=O)O [oleate, reference compound]
- effect on INS2 gene in MIN6 [3]: inhibited
- effect of fatty acid on HNF4α gene in MIN6 [4]: inhibited

Molecule: Cc1nc2ccccc2n1Cc1cc([N+](=O)[O-])ccc1O [BI6018]
- activity in the insulin promoter assay [2]: inactive
- effect on HNF4α protease sensitivity (DARTS) [5]: no effect
- effect on HNF4α DNA binding [6]: inactive

Molecule: O=[N+]([O-])c1ccc2nc(-c3ccco3)[nH]c2c1 [compound 5816458]
- estrogenic antagonism / tamoxifen-like activity (E47MER translocation) [7]: estrogenic antagonists

Molecule: Cc1nc2ccccc2n1S(=O)(=O)c1cc([N+](=O)[O-])ccc1Cl [BIM5078, 1-(2′-chloro-5′-nitrobenzenesulfonyl)-2-methylbenzimidazole]
- solubility at 18 h [8]: 0.17 µg/mL (≈ 0.483 µM)
- PPRE activation enhanced by co-transfection with PPARγ expression vector [9]: ~4 fold
- activity as PPARγ agonist [9]: had activity as PPARγ agonists
- PPRE activation ([9]; without PPARγ expression vector): 2 fold
- luciferase activity with PPARδ co-transfected [10]: no change in luciferase activity
- luciferase activity with PPARα co-transfected [11]: no change in luciferase activity
- toxicity to tumor cell lines in vitro [12]: toxic
- effect on Kip2 expression [13]: potently decreased
- effect on HNF4α protease sensitivity (DARTS) [5]: induced altered HNF4α protease sensitivity
- effect on HNF4α DNA binding [6]: active but less potent
- effect on HNF4α expression in MIN6 ([4]; 5 hours): potently repressed
- effect on HNF4α expression in T6PNE ([14]; 48 hours): potently repressed
- binding to plasma proteins, bound [15]: 98%
- Hill coefficient of binding [16]: 0.9 ± 0.3
- IC50 ([1]; Homo sapiens, 48 h, read-out: IC50, inhibition of endogenous insulin expression): 930 nM
- effect on endogenous insulin expression / insulin promoter activity [1]: had activity
- association of E47 with the distal (E2) E-box of the insulin promoter [17]: significantly decreased
- association of PDX-1 at A-boxes (A1, A3, A5) of the insulin promoter [17]: significantly decreased
- microsomal stability, remaining [18]: 32%
- estrogenic antagonism / tamoxifen-like activity (E47MER translocation) [7]: passed the counterscreen
- plasma stability, remaining [19]: 8%
- effect on HNF4α expression in HepG2 [20]: potently repressed

Molecule: CCCCCS(=O)(=O)NC(=O)c1ccc2nc(C)n(Cc3ccc(Cl)cc3Cl)c2c1 [FK614, reference compound]
- activity as PPARγ agonist [9]: had activity as PPARγ agonists
- effect on Kip2 expression [13]: no effect
- effect on HNF4α protease sensitivity (DARTS) [5]: no effect
- effect on HNF4α DNA binding [6]: inactive
- Hill coefficient of binding [16]: 0.6 ± 0.1
- effect on endogenous insulin expression / insulin promoter activity [1]: no effect

Molecule: CCCCC/C=C\C/C=C\CCCCCCCC(=O)O [linoleic acid]
- effect of fatty acid on insulin gene expression (quantitative RT-PCR) [1]: inhibited

Molecule: CCCCCCCCCCCCCCCC(=O)O [palmitate, reference compound]
- effect on INS2 gene in MIN6 [3]: inhibited
- effect of fatty acid on HNF4α gene in MIN6 [4]: inhibited
- effect of fatty acid on HNF4α mRNA levels in T6PNE ([14]; 48 hour treatment, with tamoxifen): significantly inhibited
- effect of fatty acid on insulin gene expression (quantitative RT-PCR) [1]: dose-dependent decrease

Source: paper PMC3447631 (Chemistry & biology, 2012)
